Results published in ChEMBL document CHEMBL1795208 (J Med Chem, 2011).
Active and inactive are the calls of the source. The rule behind the calls is not given here.

Columns and labels:
[1] = molecular target: T1, Heat shock protein HSP90 (Homo sapiens) (UniProt P07900+P08238); test: Inhibition of Hsp90 in human MCF7 cells assessed as Raf1 degradation at IC50 concentration after 24 hrs by Western blot analysis; assay type: cell-based
[2] = molecular target: T1, Heat shock protein HSP90 (Homo sapiens); test: Inhibition of Hsp90 in human MCF7 cells assessed as Raf1 degradation after 24 hrs by Western blot analysis; assay type: cell-based
In short: (§1)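 MCF-7 cells grown as for proliferation and treated with compound at various concentrations, GDA, or DMSO vehicle (1% DMSO final) for 24 h. Lysed in RIPA with 1 mM PMSF, 2 mM orthovanadate and protease inhibitors on ice for 1 h, then clarified at 14000g. Protein measured by BCA. 20 µg run reducing, transferred to nitrocellulose and probed with specific antibodies.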

[3] = molecular target: T1, Heat shock protein HSP90 (Homo sapiens); test: Inhibition of Hsp90 in human MCF7 cells assessed as Akt degradation after 24 hrs by Western blot analysis; assay type: cell-based; in short: as §1
SK-BR-3 [4] = test: Antiproliferative activity against human SKBR3 cells expressing HER2 after 72 hrs by MTS/PMS assay; assay type: functional, cell-based; conditions: SK-BR-3, 72 h
In short: (§2)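 Cells kept in Advanced DMEM/F12 (1:1) with non-essential amino acids, 2 mM L-glutamine, penicillin, streptomycin and 10% FBS at 37 °C, 5% CO2. Seeded at 2000/well, attached overnight. Compound added in DMSO across a concentration range (1% DMSO final) for 72 h. Viable cells read by MTS/PMS and normalized to 1% DMSO controls (100%). IC50 taken from separate triplicate experiments.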

[5] = Antiproliferative activity against human androgen-independent PC3MM2 cells after 72 hrs by MTS/PMS assay; assay type: functional, cell-based; conditions: PC3MM2, 72 h; in short: as §2
[6] = molecular target: T1, Heat shock protein HSP90 (Homo sapiens); test: Inhibition of Hsp90 in human MCF7 cells assessed as Akt degradation at IC50 concentration after 24 hrs by Western blot analysis; assay type: cell-based
[7] = molecular target: T1, Heat shock protein HSP90 (Homo sapiens); test: Inhibition of Hsp90 in human MCF7 cells assessed as Her2 degradation after 24 hrs by Western blot analysis; assay type: cell-based; in short: as §1
MCF7 = test: Antiproliferative activity against human MCF7 cells expressing estrogen receptor after 72 hrs by MTS/PMS assay; assay type: functional, cell-based; conditions: MCF7, 72 h; in short: as §2
[8] = molecular target: T1, Heat shock protein HSP90 (Homo sapiens); test: Inhibition of Hsp90 in human MCF7 cells assessed as Her2 degradation at IC50 concentration after 24 hrs by Western blot analysis; assay type: cell-based
SK-BR-3 [9] = test: Ratio of novobiocin IC50 to compound IC50 for human SKBR3 cells expressing HER2; assay type: functional
[10] = Antiproliferative activity against human JMAR cells after 72 hrs by MTS/PMS assay; assay type: functional, cell-based; in short: as §2
SK-MEL-28 = test: Antiproliferative activity against human SK-MEL-28 cells after 72 hrs by MTS/PMS assay; assay type: functional, cell-based; conditions: SK-MEL-28, 72 h; in short: as §2
B16-F10 = test: Antiproliferative activity against mouse B16F10 cells after 72 hrs by MTS/PMS assay; assay type: functional, cell-based; conditions: B16-F10, 72 h; in short: as §2
[11] = Antiproliferative activity against human MDA1986 cells after 72 hrs by MTS/PMS assay; assay type: functional, cell-based; conditions: MDA1986, 72 h; in short: as §2
[12] = Antiproliferative activity against human androgen-dependent LNCaP-LN3 cells after 72 hrs by MTS/PMS assay; assay type: functional, cell-based; conditions: LNCaP-LN3, 72 h; in short: as §2

Row | SMILES | inhibition [1] | inhibition [2] | inhibition [3] | IC50 (SK-BR-3 [4]) | IC50 [5] | inhibition [6] | inhibition [7] | IC50 (MCF7) | inhibition [8] | Ratio IC50 (SK-BR-3 [9]) | IC50 [10] | IC50 (SK-MEL-28) | IC50 (B16-F10) | IC50 [11] | IC50 [12]
1 | COc1cc2cc(NC(=O)c3ccc(OC(C)=O)c(CC=C(C)C)c3)c(=O)oc2c(C)c1OCCCN(C)C | Active | Dose-dependent effect | Dose-dependent effect | 0.36 µM | 1.46 µM | Active | Dose-dependent effect | 0.7 µM | Active | – | – | – | – | – | –
2 | COc1cccc(-c2cc(C(=O)Nc3cc4cc(OC)c(O[C@@H]5OC[C@@H]6OC(=O)O[C@H]56)c(C)c4oc3=O)ccc2OC)c1 | – | – | – | – | – | – | – | – | – | 500 | – | – | – | – | –
3 | COc1cccc(-c2cc(C(=O)Nc3cc4ccc(O[C@H]5OCC[C@@H](O)[C@H]5O)c(OC)c4oc3=O)ccc2OC)c1 | – | – | – | 11.1 µM | – | – | – | 10.8 µM | – | 500 | – | – | – | – | –
4 | COc1cc2cc(NC(=O)c3ccc(O)c(CC=C(C)C)c3)c(=O)oc2c(C)c1OC1CCN(C)CC1 | Active | Dose-dependent effect | Dose-dependent effect | 0.42 µM | 2.26 µM | Active | Dose-dependent effect | 0.54 µM | Active | – | – | – | – | – | –
5 | COc1cccc(-c2cc(C(=O)Nc3cc4cc(OC)c(OC5CCCNC5)c(C)c4oc3=O)ccc2OC)c1 (stereo not drawn) | – | – | – | 2.27 µM | 2.59 µM | – | – | 2.9 µM | – | – | 5.7 µM | 7.19 µM | 1.84 µM | 6.4 µM | 3.66 µM
6 | COc1cccc(-c2cc(C(=O)Nc3cc4ccc(O[C@@H]5O[C@H](CO)C[C@@H](O)[C@H]5O)c(C)c4oc3=O)ccc2OC)c1 | – | – | – | 9.59 µM | 4.58 µM | – | – | 11.1 µM | – | – | 5.8 µM | 10.7 µM | 9.6 µM | 5.7 µM | 3.23 µM
